The source made the active and inactive calls.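 Rule for the calls: active = IC50 at or below 10 µM; inactive = IC50 above 10 µM.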
Tested on: CHO-S GAL4-VP16 UAS luciferase reporter, luminescence
Experiment: repression of VP16-driven reporter luminescence – CHO-S cells, counter-screen for NR2E3 agonist project, late-stage follow-up (AID 651846)
Outline: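 Test system: CHO-S cells transiently co-transfected with GAL4 DBD–VP16 fusion plus UAS pGL4.31 luciferase | Timing: 24 h compound treatment, 37 °C | Technique: Luciferase luminescence with One-Glo reagent, 10 min at room temperature | Read-out: % inhibition of luciferase signal | Replicates: Triplicates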

SMILES: Cc1cnc(NC(=O)Cc2ccc(Br)cc2)s1
- IC50: > 39.8 µM (inactive)

SMILES: O=c1c(Cl)c(N2CCN(c3ccc(F)cc3)CC2)cnn1C12CC3CC(CC(C3)C1)C2
- IC50: > 39.8 µM (inactive)

SMILES: O=C(Nc1cccc(NC(=O)c2c(F)cccc2F)n1)c1c(F)cccc1F
- IC50: > 39.8 µM (inactive)

SMILES: Cc1ccnc(NC(=O)CSc2cc(=O)n(C)c3ccccc23)c1
- IC50: > 39.8 µM (inactive)

SMILES: COc1ccc2c(CC(=O)Nc3ncc(C)s3)coc2c1
- IC50: > 39.8 µM (inactive)

SMILES: Cc1cccc(C(=O)N[C@H](C(=O)Nc2ncc(C)s2)C(C)C)c1
- IC50: > 39.8 µM (inactive)

SMILES: Cc1cccc(OCCCC(=O)Nc2nc3ccccc3[nH]2)c1
- IC50: > 39.8 µM (inactive)

SMILES: Cc1onc(-c2ccccc2Cl)c1C(=O)Nc1nc2c(s1)CCCC2
- IC50: > 39.8 µM (inactive)

SMILES: Cc1cnc(NC(=O)C2CC(=O)N(c3ccc4c(c3)OCCO4)C2)s1 (stereo unspecified)
- IC50: > 39.8 µM (inactive)

SMILES: O=C(CSc1nnnn1-c1ccc2c(c1)OCCO2)Nc1nc2c(s1)CCCC2
- IC50: > 39.8 µM (inactive)

SMILES: O=C(O)CC1(CC(=O)Nc2cc(C(F)(F)F)cc(C(F)(F)F)c2)CCCCC1
- IC50: 7.72 µM

SMILES: COc1ccc(S(=O)(=O)N2CCCCC2)cc1NC(=S)Nc1cccc(Cl)c1C
- IC50: > 39.8 µM (inactive)

SMILES: Cc1ccc(CN2CC(C(=O)Nc3ncc(C)s3)CC2=O)cc1 (stereo unspecified)
- IC50: > 39.8 µM (inactive)

SMILES: Cc1cnc(NC(=O)CCCc2nc3ccccc3s2)s1
- IC50: > 39.8 µM (inactive)

SMILES: NC(=O)c1nn(-c2ccccc2)nc1NC(=O)CSc1nnnn1-c1ccc(Cl)cc1
- IC50: > 39.8 µM (inactive)

SMILES: Cc1ccc(NC(=O)CSc2nnnn2-c2ccc3c(c2)OCO3)cc1C
- IC50: > 39.8 µM (inactive)

SMILES: O=C(CSc1nnnn1-c1ccc(O)cc1)Nc1ccc(N2CCOCC2)c(Cl)c1
- IC50: > 39.8 µM (inactive)

SMILES: COc1cccc(N2CCN(c3nc(-c4ccccc4C)cc(=O)[nH]3)CC2)c1
- IC50: > 39.8 µM (inactive)

SMILES: Cc1ccc(-c2nc(NC(=O)CSc3nnnn3-c3ccccc3)ns2)cc1
- IC50: > 39.8 µM (inactive)

SMILES: COc1ccc(S(=O)(=O)N2CCCCC2)cc1NC(=S)Nc1ccccc1
- IC50: > 39.8 µM (inactive)

SMILES: Cc1cc(C)cc(NC(=O)CCc2nc3sc4c(c3c(=O)[nH]2)CCCC4)c1
- IC50: > 39.8 µM (inactive)

SMILES: COc1ccc(NC2c3ccccc3C(=O)N2Cc2ccccc2Cl)cc1OC (stereo unspecified)
- IC50: > 39.8 µM (inactive)

SMILES: COc1cccc(NC(=O)CSc2nc3ncc(Br)cc3[nH]2)c1
- IC50: > 39.8 µM (inactive)

SMILES: COc1cc2nc(CN3CC=C(c4ccccc4)CC3)[nH]c(=O)c2cc1OC
- IC50: > 39.8 µM (inactive)

SMILES: O=c1cc(N2CCN(c3cccc(Cl)c3)CC2)[nH]c(=O)n1C1CCCCC1
- IC50: > 39.8 µM (inactive)

SMILES: COc1ccc(OC)c(NC(=O)CSc2nnnn2-c2ccc3c(c2)OCO3)c1
- IC50: > 39.8 µM (inactive)

Reference: PubChem BioAssay AID651846 (The Scripps Research Institute Molecular Screening Center, 2012)
